# Data from the RNAGym collection of RNA variant scans (doi:10.1126/science.aae0568).
# Variants at the floor of the assay were thinned out.
# B1: tRNA (parent)
# chain: GUUCCGUUGGCGUAAUGGUAACGCGUCUCCCUCCUAAGGAGAAGACUGCGGGUUCGAGUCCCGUACGGAACG
# Variants of: B1
# Test: yeast fitness relative to wild type (ratio to wild type); higher = fitter; tRNA-Arg(CCU), competitive growth, 37 C, YPD
# Outline: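 Variants of the tRNA-Arg(CCU) gene, chemically synthesised with a 3% per-site mutation rate at 69 sites, were placed at the native genomic locus in Saccharomyces cerevisiae. The pooled strains were competed in YPD at 37°C for 24 hours in six parallel replicates. Gene amplicons from the start population and from each end population were read by 100-nucleotide paired-end sequencing. Darwinian fitness relative to wild type came from changes in genotype frequencies; genotypes needed ≥ 100 starting reads, and estimates < 0.5 were set to 0.5.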
row,Variant,yeast fitness
1,GAUCCGUUGGCGUAAUGGUCACGCGUCUCCCUGCUAAGGAGAAGAUUGCGGGUUCGAGUCCCGUACGGAACG [U2A A20C C33G C46U],≤ 0.5
2,GAUCCGUUGGCGUAAUGGUAACGCGUCUCACUCCUAAGGAGAAGACUGUGGGUUCGAGUCGCGUACGGAACG [U2A C30A C49U C61G],≤ 0.5
3,GAUCCGUUGGCGUAAUGGUAACGUGUCUCCGUCCUAAGGAGAAAACUGCGGGUUCGAGUCCCGUACGGAACG [U2A C24U C31G G44A],≤ 0.5
4,GAUCCGUUGGCGUAAUGGUAACGCGUCUCCCUCCUAAGGUGAAGACUGCGGGUUCGAGUCCCGUACGGAUCG [U2A A40U A70U],0.696
5,GAUCCGUUGGGGUAAUGGUAACGCGUCUCCCUCCUAAGGAGAAGACUGCGAGUUCGAGUUCCGUACGGAACG [U2A C11G G51A C60U],≤ 0.5
6,GAUCCGUUGGCGUAAUGGUACCGCGUCUUCCUCCUAAGGAGAAGACUGCGGGUUCGCGUCCCGUACGGAACG [U2A A21C C29U A57C],0.583
7,GAUCCGUUGGCGUAAUGGUAACGCGUCUCCCUCCUAAGGAGAAGACUGCGGGUUCGUGUCCCGUUCGGAACG [U2A A57U A65U],≤ 0.5
8,GAUCCGUUGGCGUAAUGGUAAUGCGUCUCCCUCCUAAGGCGAAGACUGCGGGUUCGACUCCCGUAUGGAACG [U2A C22U A40C G58C C66U],≤ 0.5
9,GAUCAGUUGGCGUAAUGGUAACGCGUUUCCCUCCUAAGGAGAAAACUGCGGGUUCGAGUCCCGUACGGAACG [U2A C5A C27U G44A],≤ 0.5
10,GAUCCGUUGGCGUAAUGGUGACGCGUCUCCCUCCUAAGGAGAAGACUGCGGGUUCGAGUCCCGUACAGAACG [U2A A20G G67A],0.584
11,GAUCCGUUGGCGUAAUGGUCACGCGUCUCCCUGCUAAGGAGAAGAUUGCGGGUUCGAGUCCCGUACGGAGCG [U2A A20C C33G C46U A70G],≤ 0.5
12,GAUCAGUUGGCGUAAUGGUAACGCGUCUCCCUCCUAAGGAGAAGACUGCGGGUUCGAGUCCCGGACGGACCG [U2A C5A U64G A70C],≤ 0.5
13,GAUCCGUUGGGGUAAUGGCAACGCGUCUCCCUCCUAAGGAGAAGACUGCGGGUUCGAGUUCCGUACGGAACG [U2A C11G U19C C60U],≤ 0.5
14,GAUCAGUUGGCAUAAUGGUAACGCGUCUCCCUCCUAAGGAGAAGACUGCGGGUUCGAGUCCCGUACGGAACG [U2A C5A G12A],0.526
15,GAUCGGUUGGCGUAGUGGUAACGCGUCUCCCUCCUAAGGAGAAGACUGCGGGUUCGAGUCCCGUACGGAACG [U2A C5G A15G],0.575
16,GAUCCGUUGGCGUAAUGGUAACGGGUCUCCCUCCUAAGGAGAAGACUGCGGGUUCGAGUCCCGUACGGAACG [U2A C24G],0.643
17,GAUCCGUUGGCGUAAUGGUAACGCGUAUCCCUCCUAAGGAGAAGACUGGGGGUUCGUGUCCCGUAUGGAACG [U2A C27A C49G A57U C66U],0.639
18,GAUCCGUUGGCGUAAUGGUAACGGGUCUCCUUGCUAAGGAGCUGACUGCGGGUUCGAGUCCCGUACGGAACG [U2A C24G C31U C33G A42C A43U],0.651
19,GAUCCGUUGGCGUAAUGGUAAUGCGUCUCCCUCCUAAGGAGAAGACUGCGGGUUCAAGUCCCGUACGGAACG [U2A C22U G56A],0.551

row,Variant,yeast fitness
1,GAUCCGUUGGCGUAAUGGUAACGCGUCUCCCUCCUAAGGAGAAGACUGCGGGUUCGGGUCCCGUACGGAACG [U2A A57G],0.897
2,GAUCCGUUGGCGUAAUGGUAACGCGUCUCCCUCCUAAGGAGACGACUGCGGGUUCGAGUCCCGUACGGAACG [U2A A43C],0.893
3,GAUCUGUUGGCGUAAUGGUUACGCGUCUCCCUCCUAAAGAGAAGACUGCGGGUUCGAGUCCCGUACGGAACG [U2A C5U A20U G38A],0.56
4,GAUCCGUUGGCGUAUUGGUAAAGCGUCUCCCUCCUAAGGAGAAGGAUGCGGGCUCGAGUCCCGUACGGAACG [U2A A15U C22A A45G C46A U53C],0.589
5,GAUCCGUUGGCGUAAUGGUAGCGCGUCUCCCUUCUAAGGAGAAGACUGCGCGUUCGAGUCCCGUACGGAACG [U2A A21G C33U G51C],≤ 0.5
6,GAUCCGUUGGCGUAAUGGUACCGCGUCUUCCUCCUAAGGAGAAGACUGCGGGUUCGAGUCCCGUACGGAACG [U2A A21C C29U],≤ 0.5
7,GAUCCGUUGGCGUAAUGGUAACGCGUCUCCCUCCUAAGGUGAAGACUGCGGGUUCGAGUCCCGUACGGAACG [U2A A40U],0.796
8,GAUAGGUUGGCGUAAUGGUAACGCGUCUCCCUCCUGAGGAGAAGACUGCGGGUUCGAGUCCCGUACAGAACG [U2A C4A C5G A36G G67A],≤ 0.5
9,GAUCAGUUGGCGUAAUGGUAACGCGUCUCCCUCCUAAGGAGAAGACUGCGGGUUCCAGUCCCGUACGGAACG [U2A C5A G56C],0.56
10,GAUCAGUUGGCGUAAUGGUAACGCGUCUCCCUCCUAAGGAGAAGACUGCGGGUUCAAGUCCCGUACGGAACG [U2A C5A G56A],0.526
11,GAUCCGUUGGCGUAAUGGUAACGCGUCUCCCUCCUGAGGAGAAGACUGAGGGUUCGAGUCUCGUACGGAACG [U2A A36G C49A C61U],≤ 0.5
12,GAUCGGUUGGCGUAAUGGUAACGCGUCUCCCUCCUAAGGGGAAGCCUGCGGGUUCGAGUCCCGUACGGAACG [U2A C5G A40G A45C],≤ 0.5
13,GAUCCGUUGGCGUAAUGGUACAGCGUCUUCCUCCUAAGGAGAAGACUGGGGGUUCGAGUCCCGUACGGAACG [U2A A21C C22A C29U C49G],≤ 0.5
14,GAUUCGUUGGCGUAAUGGUAACGCGUCUCCCUCCUAAGGAGAAGACUGCGGGUUCGUGUCCCGUACGGAACG [U2A C4U A57U],≤ 0.5
15,GAUCCGUUGGCGUAAUGGUUACGCGUCUCCCUCUUAAGGAGAAGACUGCGAGUUCGAGUCCCGUACGGAACG [U2A A20U C34U G51A],≤ 0.5
16,GAUACGUUGGCGUAAUGGUAACGCGUCUCCCUCCUAAGGAGAAGACUGCGGGUUCGAGUCCCGUACGGAACG [U2A C4A],0.914
17,GAUCCGUUGGCGUAAUGGUAACGCGUCUACCUCCUAAGGAGAAGUCUGCGGGUUCGAGUCCCGUACGCAACG [U2A C29A A45U G68C],≤ 0.5
18,GAUCCGUUGGCGUAAUGGUAACGCGUCUACCUCCUAAGGAGACGACUGCGGGUUCGAGUCCCGUACGGAACG [U2A C29A A43C],≤ 0.5
19,GAUCCGUUGGUGUAAUGGUAACGCGUCUCCCUCCUAAGGAGAAGACUGCGGGUUCGAGUCCCGUACGGAACG [U2A C11U],0.894
